Assay results: ChEMBL document CHEMBL3865784 (Eur J Med Chem, 2016)

Key:
[1] = Cytotoxicity against human HCT116 cells expressing NQO1 assessed as reduction in cell viability after 72 hrs by MTT assay; format: functional, cell-based; conditions: HCT-116, 72 h
Outline: (§1)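 Cancer lines from NCI, grown in RPMI 1640 with 10% FBS, 2 mM L-glutamine, penicillin/streptomycin, 37 °C, 5% CO2; seeded 0.1 × 10^6 cells/well (HL-60) or 0.7 × 10^5 cells/well (solid tumours). Compounds in DMSO, final 0.1% v/v; DMSO vehicle as negative control.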

[2] = Cytotoxicity against NQO1-deficient chinese hamster V79 cells assessed as reduction in cell viability after 72 hrs by MTT assay; format: toxicity, cell-based, Cricetulus griseus; conditions: v79
[3] = tested on: HL-60; test: Selectivity index, ratio of IC50 for NQO1-deficient human PBMC to IC50 for NQO1-deficient human HL60 cells
Outline: (§2)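 Selectivity index is IC50 in the normal cells divided by IC50 in the cancer line. Normal cells: V79 and L929 in DMEM, PBMC in RPMI with phytohaemagglutinin. Cancer lines in RPMI with 10% FBS, seeded at 0.1 × 10^6 (HL-60) or 0.7 × 10^5 cells/well (solid tumors). Absorbance 550 nm; nonlinear regression.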

[4] = Cytotoxicity against human OVCAR8 cells overexpressing NQO1 assessed as reduction in cell viability after 72 hrs by MTT assay; format: functional, cell-based; conditions: OVCAR-8, 72 h; outline: as §1
[5] = tested on: L929; test: Selectivity index, ratio of IC50 for NQO1-deficient mouse L929 cells to IC50 for NQO1-deficient human HL60 cells; format: functional; outline: as §2
[6] = organism: Mus musculus; test: Cytotoxicity against NQO1-deficient mouse L929 cells assessed as reduction in cell viability after 72 hrs by MTT assay; format: toxicity, cell-based; conditions: l929
[7] = tested on: V79; test: Selectivity index, ratio of IC50 for NQO1-deficient chinese hamster V79 cells to IC50 for human MDA-MB-435 cells overexpressing NQO1; outline: as §2
[8] = Cytotoxicity against human PC3 cells overexpressing NQO1 assessed as reduction in cell viability after 72 hrs by MTT assay; format: functional, cell-based; conditions: PC-3, 72 h
[9] = tested on: L929; test: Selectivity index, ratio of IC50 for NQO1-deficient mouse L929 cells to IC50 for human MDA-MB-435 cells overexpressing NQO1; outline: as §2
[10] = tested on: L929; test: Selectivity index, ratio of IC50 for NQO1-deficient mouse L929 cells to IC50 for human PC3 cells overexpressing NQO1; outline: as §2
[11] = tested on: L929; test: Selectivity index, ratio of IC50 for NQO1-deficient mouse L929 cells to IC50 for human SF295 cells overexpressing NQO1; outline: as §2
[12] = Cytotoxicity against NQO1-deficient human PBMC assessed as reduction in cell viability after 72 hrs by MTT assay; format: toxicity, cell-based; conditions: for IC50: pbmc
[13] = Selectivity index, ratio of IC50 for NQO1-deficient human PBMC to IC50 for human MDA-MB-435 cells overexpressing NQO1; outline: as §2
[14] = tested on: HL-60; test: Selectivity index, ratio of IC50 for NQO1-deficient chinese hamster V79 cells to IC50 for NQO1-deficient human HL60 cells; format: functional; outline: as §2
[15] = tested on: SF-295; test: Selectivity index, ratio of IC50 for NQO1-deficient human PBMC to IC50 for human SF295 cells overexpressing NQO1; outline: as §2
[16] = tested on: V79; test: Selectivity index, ratio of IC50 for NQO1-deficient chinese hamster V79 cells to IC50 for human PC3 cells overexpressing NQO1; outline: as §2
[17] = tested on: PC-3; test: Selectivity index, ratio of IC50 for NQO1-deficient human PBMC to IC50 for human PC3 cells overexpressing NQO1; outline: as §2
[18] = Cytotoxicity against human MDA-MB-435 cells overexpressing NQO1 assessed as reduction in cell viability after 72 hrs by MTT assay; format: functional, cell-based; conditions: MDA-MB-435, 72 h; outline: as §1
[19] = Cytotoxicity against human SF295 cells overexpressing NQO1 assessed as reduction in cell viability after 72 hrs by MTT assay; format: functional, cell-based; conditions: SF-295, 72 h
[20] = Cytotoxicity against NQO1-deficient human HL60 cells assessed as reduction in cell viability after 72 hrs by MTT assay; format: functional, cell-based; conditions: HL-60, 72 h; outline: as §1
[21] = tested on: OVCAR-8; test: Selectivity index, ratio of IC50 for NQO1-deficient human PBMC to IC50 for human OVCAR8 cells overexpressing NQO1
Outline: as §2, with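 “line. All IC50s come from 72 h MTT assays.” for “line.”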

[22] = tested on: OVCAR-8; test: Selectivity index, ratio of IC50 for NQO1-deficient chinese hamster V79 cells to IC50 for human OVCAR8 cells overexpressing NQO1
Outline: as §2, with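 “line. All IC50s come from 72 h MTT assays.” for “line.”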

[23] = tested on: L929; test: Selectivity index, ratio of IC50 for NQO1-deficient mouse L929 cells to IC50 for human OVCAR8 cells overexpressing NQO1; outline: as §2
[24] = tested on: HCT-116; test: Selectivity index, ratio of IC50 for NQO1-deficient chinese hamster V79 cells to IC50 for human HCT116 cells expressing NQO1
Outline: as §2, with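 “line. All IC50s come from 72 h MTT assays.” for “line.”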

[25] = tested on: HCT-116; test: Selectivity index, ratio of IC50 for NQO1-deficient mouse L929 cells to IC50 for human HCT116 cells expressing NQO1
Outline: as §2, with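 “line. All IC50s come from 72 h MTT assays.” for “line.”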

[26] = tested on: SF-295; test: Selectivity index, ratio of IC50 for NQO1-deficient chinese hamster V79 cells to IC50 for human SF295 cells overexpressing NQO1; outline: as §2

| SMILES | IC50 [1] [µM] | IC50 [2] [µM] | IC50 [4] [µM] | Ratio IC50 [5] | IC50 [6] [µM] | IC50 [8] [µM] | Ratio IC50 [11] | Ratio IC50 [14] | IC50 [18] [µM] | IC50 [19] [µM] | IC50 [20] [µM] | IC50 [12] [µM] | further results |
| --- | --- | --- | --- | --- | --- | --- | --- | --- | --- | --- | --- | --- | --- |
| CC1(C)OC2=C(C(=O)C(=O)c3ccccc32)C(N=[N+]=[N-])[C@@H]1Br (some centres undefined) | 2.48 | 2.4 | 2.24 | 1.4 | 2.04 | 1.68 | 1 | 1.6 | 1.54 | – | – | – | Ratio IC50 [3]: 2.5; Ratio IC50 [7]: 1.5; Ratio IC50 [9]: 1.3; Ratio IC50 [10]: 1.2; IC50 at 72 h ([12]; human): 3.58 µM; Ratio IC50 [13]: 2.3; Ratio IC50 [15]: 1.8; Ratio IC50 [16]: 1.4; Ratio IC50 [17]: 2.1 |
| C#Cc1cccc(NC2CC(C)(C)OC3=C2C(=O)c2ccccc2C3=O)c1 (centres undefined) | > 14 | > 14 | > 14 | – | > 14 | > 14 | – | – | > 14 | > 14 | > 14 | > 14 | – |
| O=C1C2=C(OC(Cn3cc(C[Se]c4ccccc4)nn3)C2)C(=O)c2ccccc21 (centres undefined) | 2.42 | 2.02 | 0.91 | 2.6 | 2.15 | 1.4 | 2.1 | 2.4 | 0.62 | 0.98 | 0.82 | 2.8 | Ratio IC50 [21]: 3; Ratio IC50 [22]: 2.2; Ratio IC50 [7]: 3.2; Ratio IC50 [23]: 2.3; Ratio IC50 [9]: 3.4; Ratio IC50 [10]: 1.5; Ratio IC50 [13]: 4.5; Ratio IC50 [15]: 2.8; Ratio IC50 [16]: 1.4; Ratio IC50 [17]: 2 |
| CC1(C)OC2=C(C(=O)C(=O)c3ccccc32)[C@@H](n2cc(C[Se]c3ccccc3)nn2)[C@@H]1Br | 1.11 | 2.17 | 0.92 | 1.4 | 1.74 | 1.9 | 1.1 | 1.7 | 1.31 | 1.52 | 1.22 | – | Ratio IC50 [21]: 2; Ratio IC50 [22]: 2.3; Ratio IC50 [3]: 1.5; Ratio IC50 [24]: 1.9; Ratio IC50 [7]: 1.6; Ratio IC50 [23]: 1.8; Ratio IC50 [9]: 1.3; Ratio IC50 [10]: 0.9; Ratio IC50 [15]: 1.2; Ratio IC50 [25]: 1.5; Ratio IC50 [16]: 1.1; Ratio IC50 [17]: 0.9 |
| C#Cc1cccc(NC2C3=C(OC2(C)C)C(=O)c2ccccc2C3=O)c1 (centres undefined) | 4.6 | 6.06 | 7.13 | – | – | 5.15 | – | – | 3.93 | > 14.6 | 2.59 | 6.46 | – |
| CC1(C)OC2=C(C(=O)c3ccccc3C2=O)C1n1cc(C[Se]c2ccccc2)nn1 (centres undefined) | 2.54 | 4.03 | 2.8 | – | 3.77 | 2.95 | – | – | 2.15 | 2.65 | 1.59 | 3.23 | – |
| O=C1C(Cl)=C(NCc2cn(C[Se]c3ccccc3)nn2)C(=O)c2ccccc21 | 3.25 | 2.51 | 2.58 | – | 3.43 | 2.25 | – | – | 2.01 | 2.93 | – | 6.34 | – |
| [N-]=[N+]=NC1=CC(=O)c2ccccc2C1=O | 4.27 | 5.77 | 3.51 | – | 5.17 | 2.16 | – | – | 2.36 | 3.41 | – | 8.64 | – |
| O=C1C2=C(C(=O)c3ccccc31)[C@H](c1ccccc1)[C@@H](n1cc(C[Se]c3ccccc3)nn1)CO2 | 7.22 | 6.74 | – | – | 7.16 | 7.79 | – | – | 6.82 | 5.58 | 8.26 | – | – |
| CC1(C)OC2=C(C(=O)C(=O)c3ccccc32)C1N=[N+]=[N-] (centres undefined) | 0.89 | 3.27 | 1.34 | – | 2.67 | 1.74 | – | – | – | – | – | – | – |
| CC1(C)CC(n2cc(C[Se]c3ccccc3)nn2)C2=C(O1)C(=O)c1ccccc1C2=O (centres undefined) | 2.24 | – | 2.55 | – | – | 3.89 | – | – | – | 4.2 | 5.46 | 4.45 | – |
| O=C1C2=C(C(=O)c3ccccc31)[C@H](c1cccc3ccccc13)[C@@H](n1cc(C[Se]c3ccccc3)nn1)CO2 | > 8.67 | > 8.67 | > 8.67 | – | > 8.67 | > 8.67 | – | – | > 8.67 | > 8.67 | > 8.67 | > 8.67 | – |
| CC1(C)OC2=C(C(=O)c3ccccc3C2=O)C1N=[N+]=[N-] (centres undefined) | 3.3 | – | 3.53 | – | 3.68 | 4.09 | – | – | 2.52 | 3.04 | 2.23 | 3.16 | – |
| O=C1C=C(n2cc(C[Se]c3ccccc3)nn2)C(=O)c2ccccc21 | > 12.7 | > 12.7 | > 12.7 | – | > 12.7 | > 12.7 | – | – | > 12.7 | > 12.7 | > 12.7 | > 12.7 | – |
| O=C1C(Br)=C(NCc2cn(C[Se]c3ccccc3)nn2)C(=O)c2ccccc21 | 1.67 | 3.03 | – | 2.9 | 3.3 | 2.29 | 2 | 2.7 | 1.43 | 1.61 | 1.11 | 3.86 | Ratio IC50 [3]: 3.4; Ratio IC50 [26]: 1.8; Ratio IC50 [24]: 1.8; Ratio IC50 [7]: 2.1; Ratio IC50 [9]: 2.3; Ratio IC50 [13]: 2.6; Ratio IC50 [25]: 1.9 |
| CC1(C)CC(Nc2cccc(-c3cn(C[Se]c4ccccc4)nn3)c2)C2=C(O1)C(=O)c1ccccc1C2=O (centres undefined) | 4.9 | 3.65 | 3.09 | 1.6 | 3.3 | 2.6 | 1.7 | 1.8 | 1.49 | 1.88 | 2 | 4.16 | Ratio IC50 [3]: 2; Ratio IC50 [26]: 1.9; Ratio IC50 [7]: 2.4; Ratio IC50 [9]: 2.2; Ratio IC50 [13]: 2.8 |
| CC1(C)CC(N=[N+]=[N-])C2=C(O1)C(=O)c1ccccc1C2=O (centres undefined) | 2.96 | 3.67 | 1.48 | 2.4 | 4.13 | 2.15 | 2 | 2.2 | 2.72 | – | 1.66 | 6.11 | Ratio IC50 [21]: 4.1; Ratio IC50 [3]: 3.6; Ratio IC50 [26]: 1.7; Ratio IC50 [23]: 2.7; Ratio IC50 [15]: 2.9 |
| CC1(C)CCC2=C(O1)c1ccccc1C(=O)C2=O [LAPACHONE] | 0.87 | – | – | – | – | – | – | – | 0.25 | 0.95 | – | > 20.6 | – |
